For eight compounds, GFP response vs DMSO, GFP response relative to DMSO and GFP response, % of DMSO results are on record in PubChem BioAssay.

Assay [1] can be described thus: hit retest on RPL19A-GFP reporter strain – cell-based, S. cerevisiae, flow cytometry, cherry picks, mother/daughter gates, confirmation (AID 2270;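 active = GFP response below 50% of the DMSO control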). Conditions: 3 h, at 10 µM, stronger effect = lower value, 100 = same GFP as DMSO wells. In general terms: Flow cytometry measures light scatter and fluorescence of single cells or particles in a stream.
A short description of assay [2]: yeast TOR pathway reporter LAP4-GFP change – cell-based, cherry picks, flow cytometry, mother/daughter gates, confirmation (AID 2271;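 active = GFP response above 150% of the DMSO control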;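 note: ratio of sample to DMSO plate mean so 100% equals DMSO level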). Conditions: S. cerevisiae LAP4-GFP strain, 3 h, at 10 µM, stronger effect = higher value, 100 means same as DMSO control. In short, it runs like this:
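System: Alexa 633-stained baker's yeast GFP-fusion strain / Medium: synthetic complete (SC) yeast growth medium / Doses: compound at 10 µM, single point / Times: 3 h treatment at 30 °C with rotation / Detection: HT flow cytometry, GFP fluorescence channel / Benchmarks: DMSO-only negative wells, rapamycin 400 ng/mL positive wells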

Assay [3] can be described thus: TOR pathway reporter MEP2-GFP, retest of hits – S. cerevisiae, flow cytometry GFP, cherry picks, confirmation (AID 2272;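 active = GFP response above 150% of the DMSO control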;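 note: ratio of well signal to plate DMSO mean so 100% equals DMSO level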). Conditions: S. cerevisiae MEP2-GFP strain, 3 h, at 10 µM, stronger effect = higher value.
Assay [4] can be described thus: yeast AGP1-GFP fluorescence change, single-dose – cell-based, flow cytometry, S. cerevisiae, cherry picks, confirmation (AID 2273).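 Note: median GFP channel fluorescence over the whole cell population gate.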 As to conditions: S. cerevisiae AGP1-GFP strain, 3 h, at 10 µM.
A short description of assay [5]: TOR pathway CIT2 reporter hit retest – S. cerevisiae, GFP fusion, cherry picks, mother/daughter gates, confirmation (AID 2274). As to conditions: S. cerevisiae CIT2-GFP strain, flow cytometry, 3 h, at 10 µM, stronger effect = higher value.
The mark [6] stands for this setting: measured here: daughter cell gate.
The mark [7] stands for this setting: measured here: mother cell gate.
The mark [8] stands for this setting: measured here: daughter cell gate response.
The mark [9] stands for this setting: measured here: mother cell gate response.

Activity calls are given as the source filed them.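 Rule for the calls, unless noted: active = GFP response above 150% of the DMSO level; inconclusive = fewer than 70 events counted for a yeast strain; inactive = the rest.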

Turning to `CCc1noc(C)c1C(=O)Nc1nc(-c2ccc(Cl)cc2Cl)c(C)s1`, the GFP response vs DMSO in assay [1] was 98.8% (inactive); in assay [1] (setting [6]), 99.1%; in assay [1] (setting [7]), 98.8%; in assay [3], 99.5% (inactive). Also, the values for the GFP response relative to DMSO in assay [2], in assay [2] (setting [8]) and in assay [2] (setting [9]) were 98.8% (inactive), 99.3% and 97.5%, respectively. The GFP response, % of DMSO is 102% (inactive) in assay [4], 96.4% (inactive) in assay [5], 96.4% in assay [5] (setting [6]) and 94.5% in assay [5] (setting [7]).

In the case of `CSc1ccc(/C=N/NC(=O)c2ccc(O)cc2)cc1`, the GFP response vs DMSO is 97.8% (inactive) in assay [1], 98.1% in assay [1] (setting [6]), 98.5% in assay [1] (setting [7]) and 103% (inactive) in assay [3]. Moreover, the figures for the GFP response relative to DMSO in assay [2], in assay [2] (setting [8]) and in assay [2] (setting [9]) were 97% (inactive), 97.5% and 96.2%, respectively. Further, the GFP response, % of DMSO was 103% (inactive) in assay [4], 103% (inactive) in assay [5], 103% in assay [5] (setting [6]) and 103% in assay [5] (setting [7]).

Regarding `COc1ccc(/C=N\NC(=O)c2cc(OCC(F)(F)F)ccc2OCC(F)(F)F)cc1`, the GFP response vs DMSO in assay [1] was 93.7% (inactive); in assay [1] (setting [6]), 97.9%; in assay [1] (setting [7]) it was 94%; in assay [3], 102% (inactive). Also, the GFP response relative to DMSO in assay [2] was 96.7% (inactive); in assay [2] (setting [8]), 97.6%; in assay [2] (setting [9]), 98.3%. In addition, the GFP response, % of DMSO in assay [4] was 94.8% (inactive); in assay [5] it was 98.3% (inactive); in assay [5] (setting [6]), 99.1%; in assay [5] (setting [7]) it was 95%.

Turning to `C=CCNC(=O)/C(C#N)=C/c1c(N(Cc2ccccc2)Cc2ccccc2)nc2ccccn2c1=O`, the GFP response vs DMSO in assay [1] is 98.8% (inactive); in assay [1] (setting [6]), 98.6%; in assay [1] (setting [7]), 98.8%; in assay [3], 103% (inactive). Also, the GFP response relative to DMSO in assay [2] was 99.8% (inactive); in assay [2] (setting [8]), 99.7%; in assay [2] (setting [9]) it was 99.2%. Also, the GFP response, % of DMSO is 101% (inactive) in assay [4], 94.7% (inactive) in assay [5], 96.8% in assay [5] (setting [6]) and 94.7% in assay [5] (setting [7]).

`O=C(/C=C/c1c(F)cccc1Cl)c1ccc(F)cc1`: the GFP response vs DMSO is 104% (inactive) in assay [1], 104% in assay [1] (setting [6]), 101% in assay [1] (setting [7]) and 157% (inactive) in assay [3]. In addition, the values for the GFP response relative to DMSO in assay [2], in assay [2] (setting [8]) and in assay [2] (setting [9]) were 118% (inactive), 120% and 120%, respectively. In addition, the GFP response, % of DMSO in assay [4] was 104% (inactive); in assay [5], 126% (inactive); in assay [5] (setting [6]) it was 129%; in assay [5] (setting [7]), 120%.

For the compound `CC1=C(C)/C(=N\OS(=O)(=O)c2ccccc2)C=CC1=O`, the GFP response vs DMSO is 99.1% (inactive) in assay [1], 98.8% in assay [1] (setting [6]), 91.2% in assay [1] (setting [7]) and 112% (inactive) in assay [3]. Besides, the GFP response relative to DMSO in assay [2] is 250% (active); in assay [2] (setting [8]) it was 196%; in assay [2] (setting [9]), 236%. Besides, the GFP response, % of DMSO is 93.4% (inactive) in assay [4], 105% (inactive) in assay [5], 111% in assay [5] (setting [6]) and 95.6% in assay [5] (setting [7]).

`COc1ccc(OC)c(C2CC(c3c(-c4ccccc4)c4cc(Cl)ccc4[nH]c3=O)=NN2S(C)(=O)=O)c1` (stereo not drawn): the GFP response vs DMSO was 100% (inactive) in assay [1], 99% in assay [1] (setting [6]), 102% in assay [1] (setting [7]) and 100% (inactive) in assay [3]. The GFP response relative to DMSO is 92.6% (inactive) in assay [2], 92.5% in assay [2] (setting [8]) and 97.2% in assay [2] (setting [9]). For the same compound, the GFP response, % of DMSO in assay [4] was 96.1% (inactive); in assay [5], 97.8% (inactive); in assay [5] (setting [6]), 96.5%; in assay [5] (setting [7]) it was 97.7%.

With `O=C(/C=C/c1ccc(F)cc1)NC(=S)NNC(=O)c1cnccn1`, the GFP response vs DMSO in assay [1] is 108% (inactive); in assay [1] (setting [6]), 89.8%; in assay [1] (setting [7]) it was 105%; in assay [3], 132% (inactive). Besides, the GFP response relative to DMSO in assay [2] was 313% (active); in assay [2] (setting [8]), 146%; in assay [2] (setting [9]), 301%. Further, the GFP response, % of DMSO is 83.4% (inactive) in assay [4], 124% (inactive) in assay [5], 101% in assay [5] (setting [6]) and 113% in assay [5] (setting [7]).
